Measurements reported in ChEMBL document CHEMBL4422700, “Trichothecenes from a Soil-Derived Trichoderma brevicompactum” (J Nat Prod, 2019).
In brackets after ≈: the same amount, converted by molar mass. Activity calls are given as the source filed them. No cut-off for these calls is given here.

Tests used:
Cryptococcus neoformans = test: Antifungal activity against flucytosine-resistant, Cryptococcus neoformans ATCC 90113 by colorimetric broth microdilution method; assay type: functional
Candida albicans = test: Antifungal activity against Candida albicans NCPF3153 by colorimetric broth microdilution method; assay type: functional
Vero = test: Cytotoxicity against African green monkey Vero cells assessed as reduction in cell viability by resazurin microplate assay; assay type: cell-based, Chlorocebus sabaeus
Summary of the method: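 Vero (African green monkey kidney fibroblast) cells, run in triplicate. Ellipticine served as positive control.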

Plasmodium falciparum = test: Antimalarial activity against multidrug-resistant Plasmodium falciparum K1 infected in erythrocytes assessed as reduction in [3H]-hypoxanthine incorporation incubated for 24 hrs before [3H]-hypoxanthine addition and measured after 24 hrs by microplate scintillation counting based microculture radioisotope technique; assay type: functional, organism-based
Summary of the method: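 Ring-stage K1 culture in RPMI-1640 at 1.5% erythrocyte suspension and 1% parasitaemia, exposed to test solution at 37 °C under CO2 for 24 h. 3H-hypoxanthine (0.5 μCi per well) was then added and incubation continued 24 h. Incorporation was read by scintillation counting; % growth = CPM treated/CPM untreated × 100. Dihydroartemisinin served as standard.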

KB = test: Cytotoxicity against human KB cells assessed as reduction in cell viability by resazurin microplate assay; assay type: functional, cell-based
Summary of the method: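 KB cells tested by resazurin microplate assay. Ellipticine served as positive control.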

Nannizzia gypsea = test: Antifungal activity against Microsporum gypseum by colorimetric broth microdilution method; assay type: functional
[1] = Plasmodium falciparum, K1, read-out: IC50

For `C[C@@H]1[C@H](O)[C@@H](C)/C=C/C=C/C=C/C=C/C=C/C=C/C=C/[C@H](O[C@@H]2O[C@H](C)[C@@H](O)[C@H](N)[C@@H]2O)C[C@@H]2O[C@](O)(C[C@@H](O)C[C@@H](O)[C@H](O)CC[C@@H](O)C[C@@H](O)CC(=O)O[C@H]1C)C[C@H](O)[C@H]2C(=O)O` [AMPHOTERICIN B], the MIC (Cryptococcus neoformans) was 0.25 µg/mL (≈ 0.271 µM) and the MIC (Candida albicans) was 0.5 µg/mL (≈ 0.541 µM).
With `Cc1c2ccncc2c(C)c2c1[nH]c1ccccc12` [ELLIPTECINE] the IC50 (Vero; Chlorocebus sabaeus, Vero) was 4.1 µM.
Molecule `CC(=O)O[C@@H]1C[C@H]2O[C@@H]3C=C(C)CC[C@]3(C)[C@]1(C)[C@]21CO1` has an IC50 (Vero; vero) of 0.4 µM, an IC50 (Plasmodium falciparum; read-out: IC50) of 0.1 µM and an IC50 (KB; kb) of 2.4 µM.
For `CC1=C[C@H]2O[C@@H]3C[C@@H](O)[C@](C)([C@@]2(C)CC1)[C@]31CO1` [TRICHODERMOL], the IC50 (Vero; vero) was 6.9 µM, the MIC (Nannizzia gypsea) was “inactive” and the IC50 (Plasmodium falciparum; read-out: IC50) was 7.1 µM. For the same molecule, the IC50 (KB; kb) was 16.1 µM.
With `CC1=C[C@]23O[C@@H]4C[C@@H](O)[C@](C)([C@@]2(C)CC1)[C@]4(CO)O3` the IC50 (Vero; Chlorocebus sabaeus, Vero) was 15.3 µM, the MIC (Cryptococcus neoformans) was 16 µg/mL (≈ 60.1 µM) and the MIC (Nannizzia gypsea) was “inactive”. For the same molecule, the IC50 (Plasmodium falciparum; [1]) was 7.4 µM, the MIC (Candida albicans) was 16 µg/mL (≈ 60.1 µM) and the IC50 (KB; Homo sapiens, KB) was 44.7 µM.
With `C[C@H]1C(O)O[C@@H]2O[C@@]3(C)CC[C@H]4[C@H](C)CCC1C24OO3` (some centres not stated) the IC50 (Plasmodium falciparum; [1]) was 0.0022 µM.
`Clc1ccc(COC(Cn2ccnc2)c2ccc(Cl)cc2Cl)c(Cl)c1` (configuration not stated) [MICONAZOLE] was tested, and the MIC (Nannizzia gypsea) was 1 µg/mL (≈ 2.4 µM).
For `CC(=O)O[C@@H]1C[C@H]2O[C@@H]3C=C(CO)CC[C@]3(C)[C@]1(C)[C@]21CO1`, the IC50 (Vero; vero) was 7.8 µM, the MIC (Nannizzia gypsea) was “inactive” and the IC50 (Plasmodium falciparum; read-out: IC50) was 8.8 µM. For the same molecule, the IC50 (KB; kb) was 20.6 µM.
In the case of `CC(=O)O[C@@H]1C[C@H]2O[C@@H]3C[C@H](CO)CC[C@]3(C)[C@]1(C)[C@]21CO1`, the IC50 (Vero; vero) is reported as 45.9 µM, the MIC (Cryptococcus neoformans) is reported as “inactive” and the MIC (Nannizzia gypsea) is reported as “inactive”. The IC50 (Plasmodium falciparum) was “Not Active”, the MIC (Candida albicans) was “inactive” and the IC50 (KB; kb) was 116 µM.
`CC(=O)O[C@@H]1C[C@H]2O[C@@H]3C=C(C=O)CC[C@]3(C)[C@]1(C)[C@]21CO1` was tested, and the IC50 (Vero; vero) was 9.9 µM, the MIC (Nannizzia gypsea) was “inactive” and the IC50 (Plasmodium falciparum; read-out: IC50) was 9.6 µM. The IC50 (KB; kb) was 3.7 µM.
